Results reported in publication PMC9727797 (Molecular Biology of the Cell, 2022).

Experiments:
[1] = system: HeLa-derived KIRC-2 cells; assay: Preanaphase spindle monopolarity, HeLa-derived KIRC-2 cells; assay type: cell-based; conditions: same concentrations as in KIRC-1 cells
KIF15-N420 = target: T1, KIF15-N420 (Homo sapiens, UniProt Q9NS87); assay: Enzyme-coupled ATPase assay, concentration response; assay type: biochemical; conditions: 2 mM ATP, 5 μM microtubules
T1 sequence (Q9NS87 1-420 limits assumed): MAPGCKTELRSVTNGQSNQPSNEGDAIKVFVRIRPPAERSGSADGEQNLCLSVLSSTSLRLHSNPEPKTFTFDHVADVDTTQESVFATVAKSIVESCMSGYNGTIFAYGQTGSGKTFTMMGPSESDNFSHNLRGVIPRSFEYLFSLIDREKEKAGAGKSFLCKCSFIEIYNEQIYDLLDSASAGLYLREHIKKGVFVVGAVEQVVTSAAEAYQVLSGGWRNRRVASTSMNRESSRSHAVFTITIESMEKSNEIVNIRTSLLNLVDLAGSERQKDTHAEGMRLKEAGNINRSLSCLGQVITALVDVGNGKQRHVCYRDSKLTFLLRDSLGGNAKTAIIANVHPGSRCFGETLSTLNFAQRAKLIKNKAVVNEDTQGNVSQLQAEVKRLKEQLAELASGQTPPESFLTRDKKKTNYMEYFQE
In short: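 Concentration response used the same NADH-coupled KIF15-N420 reaction (A340, 25°C), with 2 mM ATP and 5 μM microtubules at every test-compound concentration. Eight compound concentrations were tested. Curves were built from repeated measurements plotted as mean ± SEM.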

[2] = system: KIF15 on spindle microtubules in RPE-1 cells; assay: KIF15 on metaphase spindles; assay type: cell-based, human; conditions: Fift-IN 25 µM, Munesib-1 50 µM
In short: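 RPE-1 cells on glass coverslips were treated overnight with test compound (25 or 50 µM) or DMSO in normal medium. Cells were fixed in 100% methanol at –20°C for 10 min. Staining used rabbit anti-KIF15 (1:2000, 1 h), FITC anti-α-tubulin (1:500, 30 min) and Hoechst 33342. Max-intensity z-projections were imaged.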

HeLa cells = assay: Preanaphase spindle monopolarity, parental HeLa cells; assay type: cell-based
Eg5 = target: T2, Eg5 (Homo sapiens, UniProt P52732); assay: Microtubule gliding assay, Eg5; assay type: biochemical; conditions: 24 µM Munesib-1 or 100 µM Fift-IN
T2 sequence (P52732 1-1056): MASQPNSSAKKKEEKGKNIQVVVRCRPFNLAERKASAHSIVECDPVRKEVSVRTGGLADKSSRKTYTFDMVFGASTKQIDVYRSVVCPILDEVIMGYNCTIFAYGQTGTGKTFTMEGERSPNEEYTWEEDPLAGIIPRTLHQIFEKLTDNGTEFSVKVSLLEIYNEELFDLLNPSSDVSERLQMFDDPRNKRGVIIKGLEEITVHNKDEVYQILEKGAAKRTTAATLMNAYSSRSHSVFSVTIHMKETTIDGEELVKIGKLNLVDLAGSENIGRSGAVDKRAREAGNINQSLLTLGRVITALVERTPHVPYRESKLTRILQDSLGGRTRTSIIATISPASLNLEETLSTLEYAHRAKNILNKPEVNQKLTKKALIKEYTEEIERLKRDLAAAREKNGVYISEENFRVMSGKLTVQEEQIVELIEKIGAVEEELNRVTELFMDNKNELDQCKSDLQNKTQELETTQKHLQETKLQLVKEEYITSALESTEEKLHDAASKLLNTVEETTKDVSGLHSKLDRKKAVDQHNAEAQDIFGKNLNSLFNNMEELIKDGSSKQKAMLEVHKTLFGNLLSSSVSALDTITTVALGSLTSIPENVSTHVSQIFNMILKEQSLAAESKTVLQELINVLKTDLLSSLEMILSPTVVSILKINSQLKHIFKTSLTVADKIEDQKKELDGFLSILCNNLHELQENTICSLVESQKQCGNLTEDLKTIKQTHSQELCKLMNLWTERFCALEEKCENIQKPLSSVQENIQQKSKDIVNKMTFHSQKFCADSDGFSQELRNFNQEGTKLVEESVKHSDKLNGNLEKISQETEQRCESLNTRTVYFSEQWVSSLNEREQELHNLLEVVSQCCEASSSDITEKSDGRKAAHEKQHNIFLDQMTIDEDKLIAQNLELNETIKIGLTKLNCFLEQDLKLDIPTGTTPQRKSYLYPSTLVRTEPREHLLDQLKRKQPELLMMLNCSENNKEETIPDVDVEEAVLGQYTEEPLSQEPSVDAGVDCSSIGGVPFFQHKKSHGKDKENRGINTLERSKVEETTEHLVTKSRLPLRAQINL
In short: (§1)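 Gliding assays with other motors used His6-Eg5, His6-EGFP-HSET or K560 (truncated kinesin-1), with test compound at 24 µM or 100 µM. Frames were captured every 5 s for 1 min at 100×. Velocity was the distance travelled in 1 min, from ≥15 microtubules at each of three locations (n ≥ 50 per slide).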

HSET = target: T3, HSET (Homo sapiens, UniProt Q9BW19); assay: Microtubule gliding assay, HSET; assay type: biochemical; conditions: 24 µM Munesib-1 or 100 µM Fift-IN
T3 sequence (Q9BW19 1-673): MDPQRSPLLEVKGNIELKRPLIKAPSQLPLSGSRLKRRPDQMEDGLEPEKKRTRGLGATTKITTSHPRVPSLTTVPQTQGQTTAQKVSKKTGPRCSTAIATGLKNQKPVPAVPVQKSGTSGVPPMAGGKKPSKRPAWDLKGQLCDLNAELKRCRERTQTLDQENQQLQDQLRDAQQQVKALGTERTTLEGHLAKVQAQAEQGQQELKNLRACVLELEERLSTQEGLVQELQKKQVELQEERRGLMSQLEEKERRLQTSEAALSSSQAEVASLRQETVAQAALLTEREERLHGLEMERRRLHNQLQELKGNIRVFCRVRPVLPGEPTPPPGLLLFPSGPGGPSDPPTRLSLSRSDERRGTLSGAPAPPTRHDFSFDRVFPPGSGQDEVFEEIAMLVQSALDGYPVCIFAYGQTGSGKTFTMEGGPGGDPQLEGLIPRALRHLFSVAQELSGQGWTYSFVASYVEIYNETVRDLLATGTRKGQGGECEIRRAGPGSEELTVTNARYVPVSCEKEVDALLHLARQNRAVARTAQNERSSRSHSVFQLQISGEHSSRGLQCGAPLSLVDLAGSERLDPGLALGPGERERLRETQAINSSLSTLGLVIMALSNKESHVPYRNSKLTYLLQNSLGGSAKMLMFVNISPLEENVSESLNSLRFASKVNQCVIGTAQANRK
In short: as §1

RPE-1 cells = assay: Live cell imaging of metaphase duration; assay type: cell-based, human; conditions: Munesib-1 50 µM, Fift-IN and GW108X 25 µM

COC(=O)c1ccc2c(c1)N(C)S(=O)(=O)c1cnc(SC)nc1-2 [Munesib-1, Methyl 6-methyl-2-(methylthio)-6H-benzo[c]pyrimido[4,5-e][1,2]thiazine-8-carboxylate 5,5-dioxide]
effect on monopolarity index [1]: failed to substantially increase the monopolarity index | IC50 (KIF15-N420): 2800 nM | amount of KIF15 on metaphase spindle [2]: little effect | effect on spindle assembly in parental line (HeLa cells): little effect on the parental HeLa line | inhibition of microtubule gliding, Eg5 (Eg5): neither substantially inhibited | inhibition of microtubule gliding, HSET (HSET): neither substantially inhibited | metaphase duration (metaphase plate formation until anaphase onset) (RPE-1 cells): no significant change in metaphase timing
